Our source for the fold change (FC), GI50 and inhibition values is ChEMBL document CHEMBL1629447, “Antitumor agents 286. Design, synthesis, and structure-activity relationships of 3'R,4'R-disubstituted-2',2'-dimethyldihydropyrano[2,3-f]chromone (DSP) analogues as potent chemosensitizers to overcome multidrug resistance” (2010).

≈ marks a conversion by molar mass, not a printed value. Calls of active or inactive are those of the source. The calls are words filed in the database; no cut-off is given here.

Test [1] relates to KBVIN. The test is described as follows: Inhibition of Pgp-mediated multidrug resistance in human KBVIN cells assessed as chemosensitization activity measured by increase in vincristine-induced cytotoxicity at 1 ug/mL by SRB assay relative to untreated control. The test is classed as cell-based.
A short description of test [2]: Cytotoxicity in human KBVIN cells by SRB assay. The test is classed as functional. The essentials: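 Cellular protein read by sulforhodamine B staining, absorbance 562 nm. GI50 is the concentration giving 50% lower absorbance than untreated cells, taken from replicate dose-response curves.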
For orientation: Sulforhodamine B stains cellular protein and so reports cell mass.

For test [3], the system named is KBVIN. The test is described as follows: Inhibition of Pgp in human KBVIN cells assessed as facilitation of in calcein-AM accumulation by […]. The test is classed as cell-based. A digest of the protocol: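 KB-Vin (MDR) cells, 10,000 per well, adhered one day in medium with 5% FBS. Pre-exposed to test compound at several concentrations for 30 min at 37 °C, then given fresh medium with 1 μM calcein-AM plus compound for 30 min at 37 °C. Washed with cold PBS in low light, lysed in 20 mM Tris-HCl, fluorescence read Ex 494/Em 517 nm. Verapamil as inhibitor control; two or more independent experiments.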

One may read the GI50 as the concentration giving 50% growth inhibition. Regarding `CCc1cc(=O)c2ccc3c(c2o1)[C@@H](OC(=O)c1ccc(C#N)cc1)[C@@H](OC(=O)c1ccc(C#N)cc1)C(C)(C)O3`, the fold change (FC) in the test with KBVIN [1] was 188. Further, the GI50 in test [2] is > 5.5 mg/L. For the same compound, the inhibition result with KBVIN [3] was “Active”.
Take `CCc1cc(=O)c2ccc3c(c2o1)[C@@H](OC(=O)c1cccc(OC)c1)[C@@H](OC(=O)c1cccc(OC)c1)C(C)(C)O3`: the fold change (FC) in the test on KBVIN [1] amounted to 27.1. In test [2], the GI50 is > 35.8 mg/L.
The corresponding values for `CCc1cc(=O)c2ccc3c(c2o1)[C@@H](OC(=O)/C=C/c1ccccc1)[C@@H](OC(=O)/C=C/c1ccccc1)C(C)(C)O3` are 222 and 9.44 mg/L (≈ 17.1 µM).
Turning to `CCc1cc(=O)c2ccc3c(c2o1)[C@@H](OC(=O)c1cccc(C(F)(F)F)c1)[C@@H](OC(=O)c1cccc(C(F)(F)F)c1)C(C)(C)O3`, the fold change (FC) in the test on KBVIN [1] was < 12.2. Moreover, the GI50 in test [2] is > 31.5 mg/L.
The corresponding values for `CCc1cc(=O)c2ccc3c(c2o1)[C@@H](OCc1ccccc1)[C@@H](OCc1ccccc1)C(C)(C)O3` are 40.7 and > 15.7 mg/L.
The corresponding values for `CCc1cc(=O)c2ccc3c(c2o1)[C@@H](OC(=O)N(C)C)[C@@H](OC(=O)N(C)C)C(C)(C)O3` are < 12.2 and > 20 mg/L.
Take `CCc1cc(=O)c2ccc3c(c2o1)[C@@H](OC(=O)/C=C/c1ccc(OC)cc1)[C@@H](OC(=O)/C=C/c1ccc(OC)cc1)C(C)(C)O3`: the fold change (FC) with KBVIN [1] worked out at 287. Also, the GI50 in test [2] was > 36.4 mg/L.
Taken in the same sequence, the figures for `CCc1cc(=O)c2ccc3c(c2o1)[C@@H](OC(=O)N1CCCC1)[C@@H](OC(=O)N1CCCC1)C(C)(C)O3` were 24.9 and > 20 mg/L.
The corresponding values for `CCc1cc(=O)c2ccc3c(c2o1)[C@@H](OC(=O)c1ccc([N+](=O)[O-])cc1)[C@@H](OC(=O)c1ccc([N+](=O)[O-])cc1)C(C)(C)O3` are 203 and > 34 mg/L.
Taken in the same sequence, the figures for `CCc1cc(=O)c2ccc3c(c2o1)[C@@H](OC(=O)Cc1ccccc1)[C@@H](OC(=O)Cc1ccccc1)C(C)(C)O3` were 81.3 and 8.33 mg/L (≈ 15.8 µM).
In the case of `CCc1cc(=O)c2ccc3c(c2o1)[C@@H](OC(=O)c1ccccc1OC)[C@@H](OC(=O)c1ccccc1OC)C(C)(C)O3`, the fold change (FC) with KBVIN [1] came out at 28.1. Besides, the GI50 in test [2] was > 31.5 mg/L.
Turning to `CCCCN(CCCC)C(=O)O[C@@H]1c2c(ccc3c(=O)cc(CC)oc23)OC(C)(C)[C@@H]1OC(=O)N(CCCC)CCCC`, the fold change (FC) in the test with KBVIN [1] is < 12.2. The GI50 in test [2] is > 20 mg/L.
As to `COc1ccc(CCN(C)CCCC(C#N)(c2ccc(OC)c(OC)c2)C(C)C)cc1OC` (configuration not stated) [VERAPAMIL], the fold change (FC) in the test with KBVIN [1] amounted to 141. Also, in test [2], the GI50 was > 31.5 mg/L.
For the compound `CCc1ccc(C(=O)O[C@@H]2c3c(ccc4c(=O)cc(CC)oc34)OC(C)(C)[C@@H]2OC(=O)c2ccc(CC)cc2)cc1`, in the test with KBVIN [1], the fold change (FC) stood at 20.3. For the same compound, the GI50 in test [2] is > 13.6 mg/L.
In the case of `CCc1cc(=O)c2ccc3c(c2o1)[C@@H](OC(=O)N1CCCCC1)[C@@H](OC(=O)N1CCCCC1)C(C)(C)O3`, the fold change (FC) in the test with KBVIN [1] turned out to be 22.2. Besides, the GI50 in test [2] is > 20 mg/L.
Turning to `CCc1cc(=O)c2ccc3c(c2o1)[C@@H](OC(=O)c1ccccc1C(F)(F)F)[C@@H](OC(=O)c1ccccc1C(F)(F)F)C(C)(C)O3`, in the test with KBVIN [1], the fold change (FC) is < 12.2. Further, the GI50 in test [2] was > 31.5 mg/L.
With `CCc1cc(=O)c2ccc3c(c2o1)[C@@H](OC(=O)Cc1ccc(OC)cc1)[C@@H](OC(=O)Cc1ccc(OC)cc1)C(C)(C)O3`, the fold change (FC) with KBVIN [1] came to 34.4. The same compound yielded a GI50 in test [2] of 13.3 mg/L (≈ 22.7 µM).
For the compound `CCc1cc(=O)c2ccc3c(c2o1)[C@@H](OC(=O)N(CC)CC)[C@@H](OC(=O)N(CC)CC)C(C)(C)O3`, the fold change (FC) in the test with KBVIN [1] amounted to 116. In test [2], the GI50 was > 20 mg/L.
As to `CCc1cc(=O)c2ccc3c(c2o1)[C@@H](OC(=O)c1ccc(OC)cc1)[C@@H](OC(=O)c1ccc(OC)cc1)C(C)(C)O3`, the fold change (FC) with KBVIN [1] turned out to be 257. Halving of growth in test [2] (GI50) required 9 mg/L (≈ 16.1 µM). Moreover, the inhibition entry in the test with KBVIN [3] is “Active”.
`CCc1cc(=O)c2ccc3c(c2o1)[C@@H](OC(=O)c1ccc(C)cc1)[C@@H](OC(=O)c1ccc(C)cc1)C(C)(C)O3`: the fold change (FC) in the test on KBVIN [1] came out at 349. Besides, in test [2], the GI50 is 20.6 mg/L (≈ 39.1 µM).
Take `CCc1cc(=O)c2ccc3c(c2o1)[C@@H](OC(=O)c1ccc(C(F)(F)F)cc1)[C@@H](OC(=O)c1ccc(C(F)(F)F)cc1)C(C)(C)O3`: the fold change (FC) in the test with KBVIN [1] is 16.3. The GI50 in test [2] was > 31.5 mg/L.
Take `CCc1cc(=O)c2ccc3c(c2o1)[C@@H](OC(=O)C1CCCCC1)[C@@H](OC(=O)C1CCCCC1)C(C)(C)O3`: the fold change (FC) with KBVIN [1] was < 12.2. In addition, in test [2], the GI50 is > 20 mg/L.
For `CCc1cc(=O)c2ccc3c(c2o1)[C@@H](OC(=O)c1cccc(C#N)c1)[C@@H](OC(=O)c1cccc(C#N)c1)C(C)(C)O3`, in the test with KBVIN [1], the fold change (FC) was determined as 160. The GI50 in test [2] was > 2.5 mg/L.
Regarding `CCc1cc(=O)c2ccc3c(c2o1)[C@@H](OC(=O)c1ccccc1)[C@@H](OC(=O)c1ccccc1)C(C)(C)O3`, the fold change (FC) with KBVIN [1] is < 12.2. Besides, the GI50 in test [2] is 8.79 mg/L (≈ 17.6 µM).
Consider `CCc1cc(=O)c2ccc3c(c2o1)[C@@H](OC(=O)CCc1ccccc1)[C@@H](OC(=O)CCc1ccccc1)C(C)(C)O3`, for which the fold change (FC) in the test with KBVIN [1] was 106. Further, the GI50 in test [2] came to 10.1 mg/L (≈ 18.2 µM).
